Published values pooled from the literature.
Protocols differ between the studies behind these lines.
Target: Serine/threonine-protein kinase STK11 (STK11, Homo sapiens, UniProt Q15831)
One construct used (Q15831 1-433): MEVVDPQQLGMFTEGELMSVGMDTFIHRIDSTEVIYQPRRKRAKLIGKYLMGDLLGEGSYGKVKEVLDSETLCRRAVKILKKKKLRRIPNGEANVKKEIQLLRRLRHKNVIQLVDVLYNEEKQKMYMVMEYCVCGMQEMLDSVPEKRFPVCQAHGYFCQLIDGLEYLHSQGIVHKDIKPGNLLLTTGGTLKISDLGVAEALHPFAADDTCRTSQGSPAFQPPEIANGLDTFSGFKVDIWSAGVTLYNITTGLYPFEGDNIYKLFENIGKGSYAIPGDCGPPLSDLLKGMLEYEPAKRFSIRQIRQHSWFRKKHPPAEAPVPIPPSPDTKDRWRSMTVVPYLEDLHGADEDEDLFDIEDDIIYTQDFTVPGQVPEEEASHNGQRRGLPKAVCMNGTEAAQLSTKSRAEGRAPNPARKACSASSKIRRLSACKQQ

With `Nc1ncc(-c2nc(N3CCOCC3)nc(N3CCOCC3)n2)c(C(F)F)n1` the remaining binding was 91% (binding, competition with immobilised ligand; 10 µM).
The remaining binding of `N#CC1(c2ccccn2)CCN(Cc2cc(C(=O)O)c(=O)n3ccccc23)CC1` is reported as 100% (cell-free assay, competition with immobilised ligand; 1 µM).
For `COc1ncccc1-c1cnn2ccc(N3CCN(C(=O)OC(C)C)CC3)nc12`, the remaining binding was 9.7% (binding, competition with immobilised ligand; 1 µM).
`O=c1[nH]c2ccccc2n1C1CCN(Cc2ccc(-c3[nH]c4cc5ncnc5cc4nc3-c3ccccc3)cc2)CC1` has a remaining signal of 95.6% (cell-free assay; 0.5 µM).
`Cn1cncc1[C@@](O)(COc1ccc(C#N)cc1-c1ccc(OC(F)(F)F)cc1)c1ccc(C#N)cc1` has a remaining binding of 100% (cell-free assay, competition with immobilised ligand; 1 µM).
For `Cc1nn(C)cc1-c1nc2c(N3CCN(Cc4ccc(Cl)cc4)CC3)c(Cl)cnc2[nH]1`, the remaining binding was 100% (binding, competition with immobilised ligand; 1 µM).
The remaining activity of `CC(C)(C)c1cc(C=C(C#N)C#N)cc(Br)c1O` is reported as 85.2% (enzyme activity, inhibitor; 0.5 µM).
`COc1cc(Nc2ncc(F)c(Nc3ccc4c(n3)NC(=O)C(C)(C)O4)n2)cc(OC)c1OC` has an inhibition of 0% (binding; 10 µM).
